Our source for the inhibition, EC50 and Emax values is ChEMBL document CHEMBL3297663, “Synthesis and evaluation of (E)-2-(acrylamido)cyclohex-1-enecarboxylic acid derivatives as HCA1, HCA2, and HCA3 receptor agonists” (Bioorg Med Chem, 2014).

For orientation: inhibition means the drop in the measured response relative to a control, in per cent. For orientation: EC50 means the concentration needed to bring the measured effect to its halfway point. For orientation: Emax means the greatest response seen or fitted, relative to the assay's reference.

Holding throughout (format): functional, cell-based
Assay [1] has as its target Hydroxycarboxylic acid receptor 1 (Homo sapiens) (UniProt Q9BXC0). The experiment in a line: Agonist activity at human HCA1 receptor expressed in Flp-In-293 cells assessed as inhibition of forskolin-induced cAMP accumulation up to 50 uM after 30 mins. The gist of the method: (§1)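 Stable HCA-expressing Flp-In-293 cells (10,000/well) were treated with compound plus forskolin for 30 min in PBS containing 2% BSA and 0.5 mM IBMX. The value is the maximal % inhibition of forskolin-stimulated cAMP, with the forskolin-only level taken as 100%. Data are mean ± SD from at least three experiments, each in duplicate.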

The target in assay [2] is Hydroxycarboxylic acid receptor 3 (Homo sapiens) (UniProt P49019). The experiment in a line: Agonist activity at human HCA3 receptor expressed in Flp-In-293 cells assessed as inhibition of forskolin-induced cAMP accumulation at 50 uM after 30 mins. The essentials:
(§2)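 Flp-In-293 cells stably transfected with HCA receptor plasmids were plated at 10,000 cells/well. They were stimulated with forskolin plus compound for 30 min in PBS with 2% BSA and 0.5 mM IBMX. Inhibition of cAMP accumulation at a single compound concentration is expressed as % of the forskolin-stimulated level (set to 100%). Values are mean ± SD of at least three experiments, each in duplicate.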

For assay [3], the target named is T1, Hydroxycarboxylic acid receptor 2 (Homo sapiens, UniProt Q8TDS4). The experiment in a line: Agonist activity at human HCA2 receptor expressed in Flp-In-293 cells assessed as inhibition of forskolin-induced cAMP accumulation at 50 uM after 30 mins. The gist of the method:
as §2

For assay [4], the target named is Hydroxycarboxylic acid receptor 1 (Homo sapiens) (UniProt Q9BXC0). In words: Agonist activity at human HCA1 receptor expressed in Flp-In-293 cells assessed as inhibition of forskolin-induced cAMP accumulation at 50 uM after 30 mins. The gist of the method: as §2
Hydroxycarboxylic acid receptor 1 (Homo sapiens), sequence (Q9BXC0 whole entry): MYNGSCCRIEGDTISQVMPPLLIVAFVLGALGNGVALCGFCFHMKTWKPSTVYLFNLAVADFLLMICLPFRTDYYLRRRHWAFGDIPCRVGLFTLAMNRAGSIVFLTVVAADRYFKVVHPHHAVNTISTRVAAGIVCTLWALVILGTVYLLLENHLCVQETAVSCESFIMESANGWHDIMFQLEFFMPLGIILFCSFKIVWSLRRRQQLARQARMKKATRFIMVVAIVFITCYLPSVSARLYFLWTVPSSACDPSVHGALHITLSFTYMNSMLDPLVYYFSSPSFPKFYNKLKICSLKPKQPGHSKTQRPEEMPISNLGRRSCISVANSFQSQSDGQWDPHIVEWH
The target in assay [5] is Hydroxycarboxylic acid receptor 3 (Homo sapiens) (UniProt P49019). In words: Agonist activity at human HCA3 receptor expressed in Flp-In-293 cells assessed as inhibition of forskolin-induced cAMP accumulation up to 50 uM after 30 mins. The essentials: as §1
Hydroxycarboxylic acid receptor 3 (Homo sapiens), sequence (P49019 whole entry): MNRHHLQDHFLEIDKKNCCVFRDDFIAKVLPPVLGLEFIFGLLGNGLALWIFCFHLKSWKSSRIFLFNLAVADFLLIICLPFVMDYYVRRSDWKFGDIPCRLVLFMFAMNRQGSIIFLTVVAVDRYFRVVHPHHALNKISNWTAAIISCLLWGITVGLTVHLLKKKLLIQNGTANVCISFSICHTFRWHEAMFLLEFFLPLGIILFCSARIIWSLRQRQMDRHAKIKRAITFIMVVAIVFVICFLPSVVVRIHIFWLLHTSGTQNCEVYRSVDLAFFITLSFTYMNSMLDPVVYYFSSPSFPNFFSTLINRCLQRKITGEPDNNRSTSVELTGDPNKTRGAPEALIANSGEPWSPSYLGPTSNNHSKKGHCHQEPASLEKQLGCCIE
(cAMP levels reflect the balance of adenylyl cyclase and phosphodiesterase activity.)

Assay [6] addresses T1, Hydroxycarboxylic acid receptor 2. In words: Agonist activity at human HCA2 receptor expressed in Flp-In-293 cells assessed as inhibition of forskolin-induced cAMP accumulation up to 50 uM after 30 mins. The essentials:
as §1

Assay [7] shares this target. The experiment in a line: Agonist activity at human HCA2 receptor expressed in Flp-In-293 cells assessed as inhibition of forskolin-induced cAMP accumulation after 30 mins. The gist of the method:
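EC50 values come from an intracellular cAMP assay in Flp-In-293 cells stably expressing the receptor (10,000 cells/well). Cells were co-incubated 30 min with forskolin and compound in PBS, 2% BSA and 0.5 mM IBMX. Values are mean ± SD of at least three experiments, each in duplicate.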

The structures appear in SMILES notation. The source made the active and inactive calls. The rule behind the calls is not given here.

T1 sequence (Q8TDS4 whole entry): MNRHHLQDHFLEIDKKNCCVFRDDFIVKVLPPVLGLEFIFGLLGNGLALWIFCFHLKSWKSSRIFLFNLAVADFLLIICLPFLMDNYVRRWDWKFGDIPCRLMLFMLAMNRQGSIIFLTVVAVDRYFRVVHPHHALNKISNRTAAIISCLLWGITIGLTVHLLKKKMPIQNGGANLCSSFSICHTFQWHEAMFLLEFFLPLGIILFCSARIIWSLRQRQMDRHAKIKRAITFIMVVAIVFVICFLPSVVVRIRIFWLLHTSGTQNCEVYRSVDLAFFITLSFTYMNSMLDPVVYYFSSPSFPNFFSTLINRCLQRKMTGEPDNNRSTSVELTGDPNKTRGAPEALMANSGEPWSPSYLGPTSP

Consider `O=C(CCc1cccc2cccnc12)NC1=C(C(=O)O)CCCC1`, for which the inhibition result in assay [1] is “inactive”. Also, the figures for the inhibition in assay [2] and in assay [3] were 55% and 60%, respectively.

As to `COc1ccc2cc(/C=C/C(=O)NC3=C(C(=O)O)CCCC3)ccc2c1`, the inhibition in assay [4] is 26%. The inhibition result in assay [5] and in assay [6] was “inactive” in each case.

Regarding `COc1cc2nc(/C=C/C(=O)NC3=C(C(=O)O)CCCC3)ccc2c(OC)c1OC`, the inhibition in assay [4] came out at 38%; in assay [2], 61%; in assay [3], 53%.

Regarding `O=C(O)C1=C(NC(=O)[C@@H]2C[C@H]2c2ccc3ccccc3c2)CCCC1` (racemic), in assay [4], the inhibition was 40%. In assay [7], the EC50 amounted to 12.5 µM and the maximal effect (Emax) turned out to be 96%. In addition, the inhibition in assay [2] was found to be 55%.

`COc1nc2ccccc2cc1/C=C/C(=O)NC1=C(C(=O)O)CCCC1`: the inhibition in assay [4] came to 27%; in assay [2], 58%; in assay [3], 59%.

Take `O=C(/C=C/C#Cc1ccccc1)NC1=C(C(=O)O)CCCC1`: in assay [7], the EC50 was 3.6 µM and the Emax came to 90%. The inhibition entry in assay [1] is “inactive”. In assay [2], the inhibition amounted to 56%.

Consider `COc1cc(/C=C/C(=O)NC2=C(C(=O)O)CCCC2)cc(Br)c1OC`, for which, in assay [1], the inhibition result is “inactive”. The inhibition in assay [2] was 46%; in assay [3], 23%.

In the case of `O=C(/C=C/c1ccc2ccccc2n1)NC1=C(C(=O)O)CCCC1`, the EC50 in assay [7] amounted to 4.1 µM. Besides, the Emax in assay [7] was determined as 99%. The inhibition entry in assay [5] and in assay [1] was “inactive” throughout.

On to `O=C(/C=C/c1cccc2cccnc12)NC1=C(C(=O)O)CCCC1`, for which the inhibition result in assay [1] and in assay [6] was “inactive” each time. The inhibition in assay [2] stood at 54%.

Take `Cc1ccc2cc(/C=C/C(=O)NC3=C(C(=O)O)CCCC3)ccc2n1`: the inhibition entry in assay [5], in assay [1] and in assay [6] was “inactive” each time.

As for `COc1ccc(/C=C/C(=O)NC2=C(C(=O)O)CCCC2)c(Cl)c1OC`, in assay [4], the inhibition worked out at 36%. In assay [7], the EC50 was found to be 26.3 µM and the Emax is 95%. Further, the inhibition in assay [2] came out at 48%.

Regarding `COc1ccc2nc(Cl)c(CCC(=O)NC3=C(C(=O)O)CCCC3)cc2c1`, the inhibition in assay [4] came out at 24%; in assay [2], 53%. Further, the EC50 in assay [7] turned out to be 4.1 µM. Besides, the Emax in assay [7] worked out at 91%.

As for `O=C(CCc1ccc2c(c1)OCO2)NC1=C(C(=O)O)CCCC1`, the inhibition in assay [4] was found to be 28%. In assay [7], the EC50 turned out to be 51.6 µM and the Emax was determined as 85%. In assay [2], the inhibition stood at 62%.

In the case of `O=C(O)C1=C(NC(=O)[C@H]2C[C@H]2c2ccc3ccccc3c2)CCCC1` (racemic), the inhibition entry in assay [5] and in assay [1] was “inactive” in each case. In addition, the inhibition in assay [3] is 34%.

As for `O=C(/C=C/c1ccc2ncccc2c1)NC1=C(C(=O)O)CCCC1`, the inhibition in assay [4] came out at 24%; in assay [2], 39%; in assay [3], 68%.

Consider `O=C(/C=C/c1cc2c(cc1Br)OCO2)NC1=C(C(=O)O)CCCC1`, for which the inhibition entry in assay [1] was “inactive”. In addition, the inhibition in assay [2] stood at 54%; in assay [3] it was 24%.

For the compound `COc1ccc2nc(Cl)c(/C=C/C(=O)NC3=C(C(=O)O)CCCC3)cc2c1`, the inhibition in assay [4] was 21%. Also, in assay [7], the EC50 is 6.3 µM and the Emax amounted to 86%. Moreover, the inhibition entry in assay [5] was “inactive”.

For `O=C(/C=C/c1ccc2c(c1)OCCO2)NC1=C(C(=O)O)CCCC1`, in assay [7], the EC50 is 6.8 µM and the Emax is 93%. Further, the inhibition result in assay [1] is “inactive”. For the same compound, in assay [2], the inhibition amounted to 66%.

In the case of `O=C(CCc1ccc2ccccc2c1)NC1=C(C(=O)O)CCCC1`, the inhibition in assay [4] was 41%. In assay [7], the EC50 was found to be 8.3 µM and the Emax turned out to be 97%. The inhibition in assay [2] amounted to 66%.

Turning to `O=C(/C=C/c1cc2ccccc2nc1Cl)NC1=C(C(=O)O)CCCC1`, the inhibition in assay [4] was 37%. For the same compound, in assay [7], the EC50 came to 27.4 µM and the Emax was 79%. Also, in assay [2], the inhibition was determined as 52%.

Take `Cc1ccc2cc(CCC(=O)NC3=C(C(=O)O)CCCC3)ccc2n1`: the results for the inhibition in assay [4] and in assay [2] were 23% and 54%, respectively. The concentration for a half-maximal effect (EC50) in assay [7] worked out at 36.4 µM. In assay [7], the Emax was determined as 82%.

With `O=C(CCc1ccc2ncccc2c1)NC1=C(C(=O)O)CCCC1`, the results for the inhibition in assay [4], in assay [2] and in assay [3] were 26%, 60% and 70%, respectively.

Regarding `O=C(C#Cc1ccc2cc(O)ccc2c1)NC1=C(C(=O)O)CCCC1`, in assay [7], the EC50 was 0.9 µM. In addition, the Emax in assay [7] came out at 98%. Also, the inhibition result in assay [5] and in assay [1] was “inactive” throughout.

For `O=C(/C=C/c1ccc2cc(O)ccc2c1)NC1=C(C(=O)O)CCCC1`, in assay [7], the EC50 was 1.4 µM and the Emax was found to be 96%. For the same compound, in assay [5], the inhibition entry is “inactive”. Besides, in assay [1], the inhibition result was “inactive”.

As for `O=C(/C=C/c1ccc2ccccc2c1)NC1=C(C(=O)O)CCCC1`, the inhibition in assay [4] is 14%. For the same compound, in assay [7], the EC50 stood at 4.5 µM and the Emax stood at 94%. For the same compound, the inhibition entry in assay [5] was “inactive”.

Take `O=C(CCc1ccc2cc(O)ccc2c1)NC1=C(C(=O)O)CCCC1`: the inhibition in assay [4] was 26%. Moreover, in assay [7], the EC50 worked out at 1.9 µM and the Emax was determined as 97%. Moreover, the inhibition result in assay [5] is “inactive”.

Consider `O=C(/C=C/c1ccnc2ccccc12)NC1=C(C(=O)O)CCCC1`, for which the inhibition result in assay [5], in assay [1] and in assay [6] was “inactive” throughout.

Take `COc1ccc(/C=C/C(=O)NC2=C(C(=O)O)CCCC2)cc1OC`: the figures for the inhibition in assay [4], in assay [2] and in assay [3] were 31%, 58% and 51%, respectively.

Turning to `O=C(/C=C/c1ccc2c(c1)OCO2)NC1=C(C(=O)O)CCCC1`, in assay [7], the EC50 came out at 5.8 µM and the Emax worked out at 83%. Also, the inhibition entry in assay [1] is “inactive”. For the same compound, the inhibition in assay [2] came out at 26%.

Regarding `O=C(/C=C/c1cc2c(cc1Cl)OCO2)NC1=C(C(=O)O)CCCC1`, the inhibition in assay [4] was 34%; in assay [2] it was 59%; in assay [3] it was 17%.

Regarding `O=C(/C=C/c1ccc2cccc(O)c2n1)NC1=C(C(=O)O)CCCC1`, the inhibition result in assay [5] and in assay [1] was “inactive” in each case. Further, the inhibition in assay [3] is 27%.
